# Laboratory results taken from ChEMBL document CHEMBL1275598, “In vitro activity of ceftaroline against community-associated methicillin-resistant, vancomycin-intermediate, vancomycin-resistant, and daptomycin-nonsusceptible Staphylococcus aureus isolates” (2010).
# Several values for one entry are separate records, joined by “and”; a condition that tells them apart may be missing. Equal entries are not always repeated.
# Columns and labels:
# Assay type in all cases: functional
# Staphylococcus aureus [1] = experiment: Antimicrobial activity against daptomycin-nonsusceptible Staphylococcus aureus by microdilution method
# In short: (§1)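 MIC by broth microdilution in cation-adjusted Mueller-Hinton broth, following CLSI guidelines; antibiotic powders reconstituted per CLSI. Read visually as the lowest drug concentration well with no visible growth. S. aureus ATCC 29213 and E. faecalis ATCC 29212 served as control strains. CA-MRSA: hospital patients culture-positive within 48 h of admission. DNSSA: patient blood isolates. VISA: obtained from the NARSA program.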
# Staphylococcus aureus [2] = experiment: Antimicrobial activity against vancomycin intermediate Staphylococcus aureus NRS-17 expressing SCCmec type 2 element by microdilution method; in short: as §1
# Staphylococcus aureus [3] = experiment: Antimicrobial activity against vancomycin intermediate Staphylococcus aureus NRS-76 expressing SCCmec type 2 element by microdilution method
# In short: (§2)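 Broth microdilution per CLSI in cation-adjusted Mueller-Hinton broth. Antibiotic powders were reconstituted per CLSI. The MIC was read visually as the lowest drug concentration with no visible growth. S. aureus ATCC 29213 and E. faecalis ATCC 29212 served as control strains. VISA and VRSA isolates came from the NARSA program.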
# Staphylococcus aureus [4] = experiment: Antimicrobial activity against vancomycin resistant Staphylococcus aureus VRS-2 expressing SCCmec type 2 element by microdilution method; in short: as §2
# Staphylococcus aureus [5] = experiment: Antimicrobial activity against vancomycin-resistant Staphylococcus aureus by microdilution method; in short: as §2
# Staphylococcus aureus [6] = experiment: Bactericidal activity against daptomycin-nonsusceptible Staphylococcus aureus assessed as antibiotic concentration that reduced the number of viable cells by =>99.9% by colony count method
# In short: (§3)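 MBC per CLSI guidelines. It was taken as the antibiotic concentration giving ≥99.9% reduction in viable cells, based on colony counts from the growth control well and rejection values from Pearson's tables.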
# Staphylococcus aureus [7] = experiment: Antimicrobial activity against community-acquired methicillin-resistant Staphylococcus aureus expressing SCCmec type 4 element by microdilution method; in short: as §1
# Staphylococcus aureus [8] = experiment: Antimicrobial activity against vancomycin resistant Staphylococcus aureus VRS-8 expressing SCCmec element by microdilution method; in short: as §2
# Staphylococcus aureus [9] = experiment: Bactericidal activity against vancomycin-resistant Staphylococcus aureus assessed as antibiotic concentration that reduced the number of viable cells by =>99.9% by colony count method
# In short: (§4)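 MBC per CLSI following microdilution in cation-adjusted Mueller-Hinton broth. Defined as the concentration giving ≥99.9% reduction in viable cells, judged from colony counts of the growth control well against Pearson rejection-value tables. CA-MRSA isolates were hospital patients' isolates with positive MRSA culture within 48 h of admission.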
# Staphylococcus aureus [10] = experiment: Antimicrobial activity against vancomycin intermediate Staphylococcus aureus NRS-402 expressing SCCmec type 2 element by microdilution method; in short: as §1
# Staphylococcus aureus [11] = experiment: Antimicrobial activity against vancomycin resistant Staphylococcus aureus VRS-7 expressing SCCmec element by microdilution method; in short: as §2
# Staphylococcus aureus [12] = experiment: Antimicrobial activity against vancomycin intermediate Staphylococcus aureus NRS-404 expressing SCCmec type 2 element by microdilution method; in short: as §1
# Staphylococcus aureus [13] = experiment: Bactericidal activity against community-acquired methicillin-resistant Staphylococcus aureus expressing SCCmec type 4 element assessed as antibiotic concentration that reduced the number of viable cells by =>99.9% by colony count method; in short: as §4
# Staphylococcus aureus [14] = experiment: Antimicrobial activity against vancomycin intermediate Staphylococcus aureus NRS-403 expressing SCCmec type 2 element by microdilution method; in short: as §1
# Staphylococcus aureus [15] = experiment: Antimicrobial activity against vancomycin intermediate Staphylococcus aureus NRS-74 expressing SCCmec type 2 element by microdilution method; in short: as §1
# Staphylococcus aureus [16] = experiment: Antimicrobial activity against vancomycin intermediate Staphylococcus aureus NRS-27 expressing SCCmec type 2 element by microdilution method; in short: as §1
# Staphylococcus aureus [17] = experiment: Antimicrobial activity against vancomycin resistant Staphylococcus aureus VRS-10 expressing SCCmec type 2 element by microdilution method; in short: as §2
# Staphylococcus aureus [18] = experiment: Antimicrobial activity against methicillin-resistant Staphylococcus aureus
# Staphylococcus aureus [19] = experiment: Antimicrobial activity against community-acquired methicillin-resistant Staphylococcus aureus expressing SCCmec type 4a element by microdilution method; in short: as §1
# Staphylococcus aureus [20] = experiment: Antimicrobial activity against community-acquired methicillin-resistant Staphylococcus aureus by microdilution method; in short: as §1
# Staphylococcus aureus [21] = experiment: Antimicrobial activity against vancomycin resistant Staphylococcus aureus VRS-6 expressing SCCmec type 2 element by microdilution method; in short: as §2
# Staphylococcus aureus [22] = experiment: Antimicrobial activity against vancomycin intermediate Staphylococcus aureus NRS-51 expressing SCCmec type 2 element by microdilution method; in short: as §1
# Staphylococcus aureus [23] = experiment: Antimicrobial activity against vancomycin intermediate Staphylococcus aureus NRS-118 expressing SCCmec type 1 element by microdilution method; in short: as §1
# Staphylococcus aureus [24] = experiment: Antimicrobial activity against vancomycin intermediate Staphylococcus aureus NRS-19 expressing SCCmec type 2 element by microdilution method; in short: as §1
# Staphylococcus aureus [25] = experiment: Antimicrobial activity against vancomycin resistant Staphylococcus aureus VRS-5 expressing SCCmec type 2 element by microdilution method; in short: as §2
# Staphylococcus aureus [26] = experiment: Antimicrobial activity against vancomycin intermediate Staphylococcus aureus NRS-73 expressing SCCmec type 4d element by microdilution method; in short: as §1
# Staphylococcus aureus [27] = experiment: Antimicrobial activity against vancomycin resistant Staphylococcus aureus VRS-1 expressing SCCmec type 2 element by microdilution method; in short: as §2
# Staphylococcus aureus [28] = experiment: Bactericidal activity against community-acquired methicillin-resistant Staphylococcus aureus assessed as antibiotic concentration that reduced the number of viable cells by =>99.9% by colony count method; in short: as §4
# Staphylococcus aureus [29] = experiment: Antimicrobial activity against vancomycin-intermediate Staphylococcus aureus by microdilution method; in short: as §2
# Staphylococcus aureus [30] = experiment: Antimicrobial activity against vancomycin intermediate Staphylococcus aureus NRS-18 expressing SCCmec type 2 element by microdilution method; in short: as §1
# Staphylococcus aureus [31] = experiment: Antimicrobial activity against community-acquired methicillin-resistant Staphylococcus aureus expressing SCCmec type 2 element by microdilution method; in short: as §1
# Staphylococcus aureus [32] = experiment: Antimicrobial activity against vancomycin resistant Staphylococcus aureus VRS-4 expressing SCCmec type 4 element by microdilution method; in short: as §2
# Staphylococcus aureus [33] = experiment: Antimicrobial activity against vancomycin resistant Staphylococcus aureus VRS-3 expressing SCCmec type 4 element by microdilution method; in short: as §2
# Staphylococcus aureus [34] = experiment: Antimicrobial activity against vancomycin intermediate Staphylococcus aureus NRS-23 expressing SCCmec type 2 element by microdilution method; in short: as §1
# Staphylococcus aureus [35] = experiment: Antimicrobial activity against vancomycin intermediate Staphylococcus aureus NRS-68 expressing SCCmec type 2 element by microdilution method; in short: as §1
# Staphylococcus aureus [36] = experiment: Antimicrobial activity against vancomycin intermediate Staphylococcus aureus NRS-24 expressing SCCmec type 2 element by microdilution method; in short: as §1
# Staphylococcus aureus [37] = experiment: Bactericidal activity against vancomycin-intermediate Staphylococcus aureus assessed as antibiotic concentration that reduced the number of viable cells by =>99.9% by colony count method; in short: as §3
# Staphylococcus aureus [38] = experiment: Antimicrobial activity against vancomycin intermediate Staphylococcus aureus NRS-22 expressing SCCmec type 2 element by microdilution method; in short: as §1
# Staphylococcus aureus [39] = experiment: Antimicrobial activity against vancomycin resistant Staphylococcus aureus VRS-9 expressing SCCmec type 2 element by microdilution method; in short: as §2
# Staphylococcus aureus [40] = experiment: Antimicrobial activity against vancomycin intermediate Staphylococcus aureus NRS-4 expressing SCCmec type 2 element by microdilution method; in short: as §1
# Staphylococcus aureus [41] = experiment: Antimicrobial activity against vancomycin intermediate Staphylococcus aureus NRS-126 expressing SCCmec type 2 element by microdilution method; in short: as §1
# Staphylococcus aureus [42] = experiment: Bactericidal activity against community-acquired methicillin-resistant Staphylococcus aureus expressing SCCmec type 4a element assessed as antibiotic concentration that reduced the number of viable cells by =>99.9% by colony count method; in short: as §4
# Staphylococcus aureus [43] = experiment: Antimicrobial activity against vancomycin intermediate Staphylococcus aureus NRS-3 expressing SCCmec type 2 element by microdilution method; in short: as §1
# Staphylococcus aureus [44] = experiment: Antimicrobial activity against vancomycin intermediate Staphylococcus aureus NRS-26 expressing SCCmec type 2 element by microdilution method; in short: as §1
structure (smiles),measurement,setting,value
CCO/N=C(\C(=O)N[C@@H]1C(=O)N2C(C(=O)[O-])=C(Sc3nc(-c4cc[n+](C)cc4)cs3)CS[C@H]12)c1nsc(NP(=O)(O)O)n1 [CEFTAROLINE FOSAMIL],MIC,Staphylococcus aureus [1],0.55 µg/mL and 0.25 µg/mL
same,MIC50,Staphylococcus aureus [1]; Staphylococcus aureus,0.5 µg/mL
same,MIC,Staphylococcus aureus [2],0.5 µg/mL
same,MIC,Staphylococcus aureus [3],0.25 µg/mL
same,MIC,Staphylococcus aureus [4],0.5 µg/mL
same,MIC50,Staphylococcus aureus [5],0.5 µg/mL
same,MIC90,Staphylococcus aureus [5],0.5 µg/mL
same,MBC,Staphylococcus aureus [6],0.74 µg/mL and 0.25 µg/mL
same,MBC50,Staphylococcus aureus [6],1 µg/mL
same,MIC90,Staphylococcus aureus [7],0.25 µg/mL
same,MIC,Staphylococcus aureus [8],0.12 µg/mL
same,MBC50,Staphylococcus aureus [9],0.5 µg/mL
same,MBC,Staphylococcus aureus [9]; Staphylococcus aureus,0.12 µg/mL
same,MIC,Staphylococcus aureus [10],0.5 µg/mL
same,MIC,Staphylococcus aureus [11],0.12 µg/mL
same,MIC,Staphylococcus aureus [12],0.5 µg/mL
same,MBC90,Staphylococcus aureus [13],0.5 µg/mL
same,MIC,Staphylococcus aureus [14],0.5 µg/mL
same,MIC,Staphylococcus aureus [15],0.25 µg/mL
same,MIC,Staphylococcus aureus [16],0.5 µg/mL
same,MIC,Staphylococcus aureus [17],0.5 µg/mL
same,MIC,Staphylococcus aureus [18],0.12 µg/mL
same,MIC90,Staphylococcus aureus [19],0.5 µg/mL
same,MIC50,Staphylococcus aureus [20],0.5 µg/mL
same,MIC90,Staphylococcus aureus [20],1 µg/mL
same,MIC,Staphylococcus aureus [21],0.5 µg/mL
same,MIC,Staphylococcus aureus [22],1 µg/mL
same,MIC,Staphylococcus aureus [23],1 µg/mL
same,MIC,Staphylococcus aureus [24],0.5 µg/mL
same,MIC,Staphylococcus aureus [25],0.5 µg/mL
same,MIC,Staphylococcus aureus [26],0.5 µg/mL
same,MIC,Staphylococcus aureus [27],1 µg/mL
same,MBC50,Staphylococcus aureus [28],0.5 µg/mL
same,MBC,Staphylococcus aureus [28]; Staphylococcus aureus,0.25 µg/mL
same,MIC50,Staphylococcus aureus [29],0.5 µg/mL
same,MIC90,Staphylococcus aureus [29],1 µg/mL
same,MIC,Staphylococcus aureus [30],0.5 µg/mL
same,MIC90,Staphylococcus aureus [31],1 µg/mL
same,MIC,Staphylococcus aureus [32],0.5 µg/mL
same,MIC,Staphylococcus aureus [33],0.5 µg/mL
same,MIC,Staphylococcus aureus [34],0.5 µg/mL
same,MIC,Staphylococcus aureus [35],0.5 µg/mL
same,MIC,Staphylococcus aureus [36],0.5 µg/mL
same,MBC50,Staphylococcus aureus [37],1 µg/mL
same,MBC90,Staphylococcus aureus [37],1 µg/mL
same,MBC,Staphylococcus aureus [37]; Staphylococcus aureus,0.5 µg/mL
same,MIC,Staphylococcus aureus [38],0.5 µg/mL
same,MIC,Staphylococcus aureus [39],0.25 µg/mL
same,MIC,Staphylococcus aureus [40],0.5 µg/mL
same,MIC,Staphylococcus aureus [41],1 µg/mL
same,MBC90,Staphylococcus aureus [42],0.5 µg/mL
same,MIC,Staphylococcus aureus [43],1 µg/mL
same,MIC,Staphylococcus aureus [44],0.25 µg/mL
